Consider seven compounds from ChEMBL document CHEMBL4396873, “Discovery of Potent, Selective, and Short-Acting Peptidic V2 Receptor Agonists” (J Med Chem, 2019).

A short description of data set [1]: Non-renal clearance in nephrectomized Sprague-Dawley rat at 0.1 mg/kg, iv administered as cassette dose by LC-MS/MS analysis. To be noted: in vivo. The data set is classed as ADME, organism-based.
The nature of data set [2]: Protein binding in rat plasma at 200 to 1000 ng/ml measured after 15 mins by UC-LC/MS/MS analysis. It is filed as ADME, cell-free. To be noted: read-out: PPB (converted). An outline of the steps:
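Peptide spiked into rat plasma to final 200-1000 ng/mL, incubated 15 min at 37 °C, ultracentrifuged at 773,000 xg for 30 min at 37 °C; middle-layer sample quantified by LC/MS/MS; binding (%) = (Ci − Cm)/Ci × 100; quadruplicate.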

Data set [3] addresses Vasopressin V2 receptor (Rattus norvegicus) (UniProt Q00788). Kind of data set: Agonist activity at recombinant rat V2 receptor expressed in HEK293 cells measured after 5 hrs by cAMP response element driven luciferase reporter gene assay relative to control. The data set is classed as functional, cell-based.
The subject of data set [4] is Rattus norvegicus. Kind of data set: Antidiuretic activity in hydrated-euvolemic Sprague-Dawley rat assessed as suppression of urine output by measuring cumulative urine weight at 30 to 100 pM administered as iv infusion for 180 mins measured up to 300 mins. The data set is classed as functional.
The test system of data set [5] is Rattus norvegicus. Kind of data set: Antidiuretic activity in hydrated-euvolemic Sprague-Dawley rat assessed as suppression of urine output administered as iv infusion for 180 mins measured during compound dosing. It is filed as functional, organism-based.
The nature of data set [6]: Half life in iv dosed Sprague-Dawley rat by LC-MS/MS analysis. It is filed as ADME, organism-based. To be noted: in vivo.
In data set [7] the target is Vasopressin V1a receptor (Homo sapiens, UniProt P37288). Kind of data set: Agonist activity at recombinant human V1a receptor expressed in HEK293 cells up to 1000 nM measured after 5 hrs by luciferase reporter gene assay. It is filed as cell-based. To be noted: hek293, 5 h. (A reporter such as luciferase makes a cellular process visible.)
The subject of data set [8] is Rattus norvegicus. Kind of data set: Antidiuretic activity in hydrated-euvolemic Sprague-Dawley rat assessed as suppression of urine output by measuring cumulative urine weight administered as iv infusion for 180 mins measured during compound dosing. It is filed as functional.
The test system of data set [9] is Rattus norvegicus. Kind of data set: Antidiuretic activity in hydrated-euvolemic Sprague-Dawley rat assessed as suppression of urine output at MED administered as iv infusion for 180 mins measured during compound dosing relative to control. The data set is classed as functional.
The test system of data set [10] is Rattus norvegicus. The data set is described as follows: Antidiuretic activity in hydrated-euvolemic Sprague-Dawley rat assessed as suppression of urine output at 30 to 100 pM administered as iv infusion for 180 mins measured after 1 hr. It is filed as functional, organism-based.
For data set [11], the target named is T1, Oxytocin receptor (Homo sapiens) (UniProt P30559).
T1 sequence (whole entry): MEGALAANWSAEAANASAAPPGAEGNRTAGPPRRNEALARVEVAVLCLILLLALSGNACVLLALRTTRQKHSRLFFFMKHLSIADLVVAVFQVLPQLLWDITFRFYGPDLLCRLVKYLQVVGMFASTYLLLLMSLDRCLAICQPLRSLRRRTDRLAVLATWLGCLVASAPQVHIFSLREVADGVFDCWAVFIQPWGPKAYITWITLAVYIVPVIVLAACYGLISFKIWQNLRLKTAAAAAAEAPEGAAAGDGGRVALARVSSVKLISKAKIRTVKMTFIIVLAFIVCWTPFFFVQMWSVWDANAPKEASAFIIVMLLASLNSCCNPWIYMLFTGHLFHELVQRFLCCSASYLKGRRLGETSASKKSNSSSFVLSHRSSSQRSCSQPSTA
The data set is described as follows: Agonist activity at human OTR stably expressed in CHOK1 cells up to 10000 nM by NFAT-luciferase reporter gene assay. The data set is classed as cell-based.

A short description of data set [12]: Clearance in Sprague-Dawley rat at 0.1 mg/kg, iv administered as cassette dose by LC-MS/MS analysis. It is filed as ADME, organism-based. To be noted: in vivo.
Data set [13] concerns the target Vasopressin V2 receptor (Rattus norvegicus, UniProt Q00788). Kind of data set: Agonist activity at recombinant rat V2 receptor expressed in HEK293 cells measured after 5 hrs by cAMP response element driven luciferase reporter gene assay. The data set is classed as functional, cell-based.
Data set [14] deals with Rattus norvegicus. The data set is described as follows: Antidiuretic activity in hydrated-euvolemic Sprague-Dawley rat assessed as effective plasma concentration causing half-maximal suppression of urine output administered as iv infusion for 180 mins measured during compound dosing. The data set is classed as functional, organism-based. To be noted: 3 h.
A short description of data set [15]: Elimination half life in Sprague-Dawley rat at 0.1 mg/kg, iv administered as cassette dose by LC-MS/MS analysis. The data set is classed as ADME, organism-based. Conditions: in vivo, read-out: beta t1/2.
For data set [16], the target named is Vasopressin V2 receptor (Homo sapiens, UniProt P30518). Kind of data set: Agonist activity at recombinant human V2 receptor expressed in HEK293 cells measured after 5 hrs by cAMP response element driven luciferase reporter gene assay. It is filed as functional, cell-based.
Data set [17] concerns the target Oxytocin receptor (Homo sapiens) (UniProt P30559). Kind of data set: Agonist activity at recombinant human oxytocin receptor expressed in HEK293 cells measured after 5 hrs by luciferase reporter gene assay.
Data set [18] has the same target. Kind of data set: Agonist activity at recombinant human oxytocin receptor expressed in HEK293 cells measured after 5 hrs by luciferase reporter gene assay relative to control. Conditions: read-out: Efficacy.
In data set [19] the test system is Rattus norvegicus. The data set is described as follows: Antidiuretic activity in hydrated-euvolemic Sprague-Dawley rat assessed as suppression of urine output at 30 pM administered as iv infusion for 180 mins measured immediately. The data set is classed as functional, organism-based.
The subject of data set [20] is Rattus norvegicus. Kind of data set: Antidiuretic activity in hydrated-euvolemic Sprague-Dawley rat assessed as suppression of urine output at 30 to 100 pM administered as iv infusion for 180 mins measured within 1 hr. It is filed as functional, organism-based.
Data set [21] deals with T2, Oxytocin receptor (Homo sapiens, UniProt P30559).
T2 sequence (P30559 whole entry): T1 sequence (whole entry)
Kind of data set: Agonist activity at human OTR stably expressed in CHOK1 cells by NFAT-luciferase reporter gene assay. It is filed as cell-based.

Data set [22] addresses T1, Oxytocin receptor (Homo sapiens). The data set is described as follows: Agonist activity at human OTR stably expressed in CHOK1 cells by NFAT-luciferase reporter gene assay relative to control. The data set is classed as cell-based.
The subject of data set [23] is Rattus norvegicus. Kind of data set: Antidiuretic activity in iv dosed rat assessed as suppression of urine output relative to control. The data set is classed as functional.
Data set [24] relates to Rattus norvegicus. The data set is described as follows: Antidiuretic activity in hydrated-euvolemic Sprague-Dawley rat assessed as suppression of urine output by measuring cumulative urine weight at 30 pM administered as iv infusion for 180 mins measured up to 300 mins. The data set is classed as functional.
The test system of data set [25] is Rattus norvegicus. Kind of data set: Antidiuretic activity in hydrated-euvolemic Sprague-Dawley rat assessed as suppression of urine output at 30 pM administered as iv infusion for 180 mins measured after 5 hrs. The data set is classed as functional, organism-based.
Data set [26] can be described thus: Clearance in severe renal impairment patent. It is filed as ADME. Conditions: human.
The nature of data set [27]: Clearance in iv dosed over hydrated human. The data set is classed as ADME, organism-based. Conditions: in vivo.

Activity calls are given as the source filed them. The rule behind the calls is not given here. Numbered stars: 1 amine (or outer) side, 2 acyl side, 3 side chain; on linkers, the order of the positions; unused ones are H or OH. Bridge positions count the residues as written; N and C are the ends. Square brackets hold non-standard residues; d marks the D form. Peptide text beside a SMILES is read from it. * marks the point of attachment. Phe(4-Cl) = N[C@@H](Cc1ccc(Cl)cc1)C(=O)O; Phe(4-Et) = CCc1ccc(C[C@H](N)C(=O)O)cc1; 2Thi = N[C@@H](Cc1cccs1)C(=O)O; X2 = N=C(N)NCCC[C@H](CO)N*; Agmatine = N=C(N)NCCCCN*; X1 = O=C(CCC[*:2])[*:1]; NH(CH2)4NH2 = NCCCCN*; NEt2 = CCN(CC)*

Vasopressin V1a receptor, sequence (P37288 whole entry, the tested form may be a part): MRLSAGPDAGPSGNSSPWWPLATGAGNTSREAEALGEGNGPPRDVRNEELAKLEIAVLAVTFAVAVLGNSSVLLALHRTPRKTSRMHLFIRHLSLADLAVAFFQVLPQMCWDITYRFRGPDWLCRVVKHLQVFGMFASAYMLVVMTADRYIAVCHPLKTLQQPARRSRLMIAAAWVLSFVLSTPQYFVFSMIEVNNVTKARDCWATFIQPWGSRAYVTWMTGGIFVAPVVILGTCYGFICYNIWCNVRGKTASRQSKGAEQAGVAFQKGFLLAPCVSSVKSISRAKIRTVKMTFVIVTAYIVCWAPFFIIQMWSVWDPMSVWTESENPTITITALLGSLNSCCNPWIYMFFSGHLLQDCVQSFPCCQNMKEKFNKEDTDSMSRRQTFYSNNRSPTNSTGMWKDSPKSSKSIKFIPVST
Vasopressin V2 receptor (Rattus norvegicus), sequence (Q00788 whole entry, the tested form may be a part): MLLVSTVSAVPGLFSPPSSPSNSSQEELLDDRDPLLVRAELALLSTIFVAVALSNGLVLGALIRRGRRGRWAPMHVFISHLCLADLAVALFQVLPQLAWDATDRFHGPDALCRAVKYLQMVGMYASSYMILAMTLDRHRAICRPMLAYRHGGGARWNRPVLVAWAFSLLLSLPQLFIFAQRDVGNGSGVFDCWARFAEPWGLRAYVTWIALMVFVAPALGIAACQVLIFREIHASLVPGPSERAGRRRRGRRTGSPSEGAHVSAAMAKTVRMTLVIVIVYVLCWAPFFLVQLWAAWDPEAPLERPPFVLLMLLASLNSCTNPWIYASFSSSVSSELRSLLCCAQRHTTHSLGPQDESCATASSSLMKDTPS
Vasopressin V2 receptor (Rattus norvegicus, UniProt Q00788), sequence (Q00788 whole entry, the tested form may be a part): as above
Vasopressin V2 receptor (Homo sapiens, UniProt P30518), sequence (P30518 whole entry): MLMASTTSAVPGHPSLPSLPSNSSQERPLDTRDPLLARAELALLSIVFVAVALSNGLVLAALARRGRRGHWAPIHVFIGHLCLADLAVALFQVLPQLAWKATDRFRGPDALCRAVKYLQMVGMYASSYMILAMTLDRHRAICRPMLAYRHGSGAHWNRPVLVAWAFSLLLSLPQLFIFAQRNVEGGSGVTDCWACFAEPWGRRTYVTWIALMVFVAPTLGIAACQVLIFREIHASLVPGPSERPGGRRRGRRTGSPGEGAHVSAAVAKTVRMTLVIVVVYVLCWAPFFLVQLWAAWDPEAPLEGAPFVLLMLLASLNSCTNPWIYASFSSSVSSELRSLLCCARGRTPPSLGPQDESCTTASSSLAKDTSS

`CCN(CC)C(=O)[C@@H](CCCNC(=N)N)NC(=O)[C@@H]1CCCN1C(=O)[C@@H]1CSCCCC(=O)N[C@@H](Cc2ccc(Cl)cc2)C(=O)N[C@@H](Cc2cccs2)C(=O)N[C@@H](C(C)C)C(=O)N[C@@H](CC(N)=O)C(=O)N1` ([Phe(4-Cl)][2Thi]VNCP[dR]-NEt2; linker N-5 via X1) showed a CL in data set [1] of 60%. The fraction unbound at […] in data set [2] was 0.08. For the same compound, the Efficacy in data set [3] is 91%. Moreover, the Activity in data set [4] was 1 g; in data set [5], “Dose-dependent effect”; in data set [7], “Not Active”; in data set [8], 5 g; in data set [9], 80%. Besides, the half-life in data set [6] was found to be 12 min; in data set [15], 6.4 min. Also, the result in data set [10] and in data set [11] was inactive. The clearance in [12] stood at 42 mL/min/kg. The figures for the EC50 in data set [13] and in data set [14] were 0.05 nM and 0.00043 nM, respectively.

For `CC(C)[C@@H]1NC(=O)[C@H](Cc2cccs2)NC(=O)[C@H](Cc2ccc(O)cc2)NC(=O)CCCSC[C@@H](C(=O)N2CCC[C@H]2C(=O)NCCCCN)NC(=O)[C@H](CC(N)=O)NC1=O` (Y[2Thi]VNCP-{NH(CH2)4NH2}; linker N-5 via X1), the concentration for a half-maximal effect (EC50) (commonly the concentration needed to bring the measured effect to its halfway point) in data set [16] was determined as 0.19 nM; in data set [17] it was 650 nM. The compound also came in with a CL in data set [1] of 18%. Moreover, the fraction unbound at […] in data set [2] is 0.58. Also, the Activity result in data set [7] is recorded as “Not Active”. The clearance in data set [12] was 7.2 mL/min/kg. The Emax in data set [18] is 28%.

In [1], `CC(C)[C@@H]1NC(=O)[C@H](Cc2cccs2)NC(=O)[C@H](Cc2ccc(Cl)cc2)NC(=O)CCCSC[C@@H](C(=O)N2CCC[C@H]2C(=O)NCCCCNC(=N)N)NC(=O)[C@H](CC(N)=O)NC1=O` ([Phe(4-Cl)][2Thi]VNCP-Agmatine; linker N-5 via X1) displayed a CL of 57%. The fraction unbound at […] in [2] is 0.15. Also, the Efficacy in data set [3] worked out at 99%. Moreover, the Activity in data set [4] was 1.3 g; in [5] it was “Dose-dependent effect”; in data set [7], “Not Active”; in data set [8], 5 g; in [9], 80%. Also, the half-life in [6] turned out to be 20 min; in [15], 16 min. Moreover, the outcome in data set [19], in [11] and in data set [20] was inactive. Further, the clearance in [12] was 14 mL/min/kg. The EC50 stood at 0.02 nM in data set [13] and 0.00064 nM in [14].

`CCc1ccc(C[C@@H]2NC(=O)CCCSC[C@@H](C(=O)N3CCC[C@H]3C(=O)N[C@@H](CO)CCCNC(=N)N)NC(=O)[C@H](CC(N)=O)NC(=O)[C@H](C(C)C)NC(=O)[C@H](Cc3cccs3)NC2=O)cc1` ([Phe(4-Et)][2Thi]VNCP-X2; linker N-5 via X1): the EC50 was 0.35 nM in data set [16] and over 10000 nM in data set [21]. The compound also displayed a CL in data set [1] of 80%. Also, the fraction unbound at […] in [2] is 0.16. In addition, in data set [7], the Activity result is “Not Active”. Besides, the clearance in data set [12] came out at 9.4 mL/min/kg.

`CC(C)[C@@H]1NC(=O)[C@H](Cc2cccs2)NC(=O)[C@H](Cc2ccc(Cl)cc2)NC(=O)CCCSC[C@@H](C(=O)N2CSC[C@H]2C(=O)N[C@H](CCCNC(=N)N)C(=O)NCc2ccccc2)NC(=O)[C@H](CC(N)=O)NC1=O` yielded a CL in data set [1] of 100%. Further, the fraction unbound at […] in data set [2] is 0.09. The Activity entry in data set [7] is recorded as “Not Active”. Also, the Efficacy in data set [22] is 32%. The same compound gave a half-maximal effective concentration (EC50) in [21] of 140 nM. For the same compound, the clearance in [12] amounted to 38 mL/min/kg.

Take `N=C(N)NCCC[C@@H](NC(=O)[C@@H]1CCCN1C(=O)[C@@H]1CSSCCC(=O)N[C@@H](Cc2ccc(O)cc2)C(=O)N[C@@H](Cc2ccccc2)C(=O)N[C@@H](CCC(N)=O)C(=O)N[C@@H](CC(N)=O)C(=O)N1)C(=O)NCC(N)=O` [DESMOPRESSIN]: the Efficacy in [3] stood at 100%. The Activity in data set [23] amounted to 48%; in [24], 0.99 g; in data set [8] it was 5.2 g; in data set [9], 80%. Further, the EC50 in [14] turned out to be 0.00032 nM. The outcome in data set [25] was Active.

In data set [1], `NC(=O)CC[C@@H]1NC(=O)[C@H](Cc2ccccc2)NC(=O)[C@H](Cc2ccc(O)cc2)NC(=O)CCSSC[C@@H](C(=O)N2CCC[C@H]2C(=O)N[C@H](CCCN=C(N)N)C(=O)NCC(N)=O)NC(=O)[C@H](CC(N)=O)NC1=O` [DESMOPRESSIN] showed a CL of 11%. Besides, the fraction unbound at […] in data set [2] is 0.59. Further, the figures for the clearance in data set [26] and in data set [27] were 0.69 mL/min/kg and 1.7 mL/min/kg, respectively. In [13], the EC50 worked out at 0.03 nM.
